Results: ChEMBL document CHEMBL1154939, “Novel multiple opioid ligands based on 4-aminobenzazepinone (Aba), azepinoindole (Aia) and tetrahydroisoquinoline (Tic) scaffolds” (Bioorg Med Chem Lett, 2010)
Active and inactive are the calls of the source. The calls are words filed in the database; no cut-off is given here. Numbered stars: 1 amine (or outer) side, 2 acyl side, 3 side chain; on linkers, the order of the positions; unused ones are H or OH. Bridge positions count the residues as written; N and C are the ends. Square brackets hold non-standard residues; d marks the D form. Peptide text beside a SMILES is read from it. I, II: the chains in the order shown. Dmt = Cc1cc(O)cc(C)c1C[C@H](N)C(=O)O; Ethylenediamine = C(CN[*:2])N[*:1]; Tic = O=C(O)[C@@H]1Cc2ccccc2CN1

Experiments:
Mu-type opioid receptor [1] = target: Mu-type opioid receptor (Cavia porcellus, UniProt P97266); assay: Antagonist activity at mu opioid receptor in guinea pig ileum; format: functional, tissue-based
[2] = target: Delta-type opioid receptor (Mus musculus, UniProt P32300); assay: Antagonist activity at delta opioid receptor in mouse vas deferens; format: functional, tissue-based
[3] = target: Delta-type opioid receptor (Rattus norvegicus, UniProt P33533); assay: Displacement of [3H]deltorphin 2 from delta opioid receptor in rat brain membranes; format: cell membranes
Procedure, shortened: (§1)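 Equilibrium competition binding on P2 membrane preparation of rat brain; mu sites labelled with [3H]DAMGO, delta sites with [3H]deltorphin II. Five to eight graded peptide doses, duplicate wells; Ki via Cheng-Prusoff. Mean ± SEM from three to six independent assays using different synaptosomal preparations.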

Mu-type opioid receptor [4] = target: Mu-type opioid receptor (Rattus norvegicus, UniProt P33535); assay: Displacement of [3H]DAMGO from mu opioid receptor in rat brain membranes; format: cell membranes; procedure, shortened: as §1
[5] = target: Mu-type opioid receptor (Homo sapiens) (UniProt P35372); assay: Antagonist activity at mu opioid receptor in human SK-N-SH cells assessed as inhibition of loperamide-stimulated [35S]-GTPgammaS binding after 60 mins by liquid scintillation counting; format: functional, cell-based
Procedure, shortened: (§2)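 [35S]GTPγS binding in cell membranes: delta antagonism measured against deltorphin C-stimulated binding in NG108-15 membranes, mu antagonism against loperamide-stimulated binding in SK-N-SH membranes; antagonism expressed as pA2 from rightward shift of agonist dose-response curves.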

[6] = target: Delta-type opioid receptor (Rattus norvegicus) (UniProt P33533); assay: Antagonist activity at delta opioid receptor in rat NG108-15 cells assessed as inhibition of deltorphin C-stimulated [35S]-GTPgammaS binding after 60 mins by scintillation counting; format: functional, cell-based; procedure, shortened: as §2
Rattus norvegicus [7] = organism: Rattus norvegicus; assay: Selectivity ratio of Ki for rat mu opioid receptor to Ki for rat delta opioid receptor
Rattus norvegicus [8] = organism: Rattus norvegicus; assay: Selectivity ratio of Ki for rat delta opioid receptor to Ki for rat mu opioid receptor

Chain of Mu-type opioid receptor (Cavia porcellus, UniProt P97266) (P97266 whole entry): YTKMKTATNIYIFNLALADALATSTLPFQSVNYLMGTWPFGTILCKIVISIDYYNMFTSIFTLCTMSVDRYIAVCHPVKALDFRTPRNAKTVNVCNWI
Chain of Mu-type opioid receptor (Homo sapiens) (P35372 whole entry): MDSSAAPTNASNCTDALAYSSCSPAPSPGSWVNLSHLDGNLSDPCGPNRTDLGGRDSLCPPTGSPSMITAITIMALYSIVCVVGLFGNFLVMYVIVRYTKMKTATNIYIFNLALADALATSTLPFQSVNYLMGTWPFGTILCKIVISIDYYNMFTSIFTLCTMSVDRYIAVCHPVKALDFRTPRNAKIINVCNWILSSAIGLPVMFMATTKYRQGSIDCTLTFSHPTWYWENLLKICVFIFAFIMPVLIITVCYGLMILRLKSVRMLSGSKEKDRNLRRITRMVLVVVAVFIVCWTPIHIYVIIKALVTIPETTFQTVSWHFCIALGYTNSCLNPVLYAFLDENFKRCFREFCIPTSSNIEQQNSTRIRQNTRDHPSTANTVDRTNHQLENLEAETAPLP
Chain of Delta-type opioid receptor (Rattus norvegicus) (P33533 whole entry): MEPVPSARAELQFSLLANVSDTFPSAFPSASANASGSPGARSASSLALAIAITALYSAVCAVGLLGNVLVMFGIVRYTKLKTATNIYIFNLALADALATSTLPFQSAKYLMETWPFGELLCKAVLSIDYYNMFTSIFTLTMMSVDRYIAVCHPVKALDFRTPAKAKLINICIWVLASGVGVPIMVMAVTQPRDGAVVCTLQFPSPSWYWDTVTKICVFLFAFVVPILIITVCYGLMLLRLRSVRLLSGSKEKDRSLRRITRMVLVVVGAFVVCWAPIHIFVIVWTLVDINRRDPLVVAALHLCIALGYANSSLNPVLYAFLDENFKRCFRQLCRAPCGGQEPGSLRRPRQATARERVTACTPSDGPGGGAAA
Chain of Delta-type opioid receptor (Rattus norvegicus, UniProt P33533) (P33533 whole entry): as above
Chain of Delta-type opioid receptor (Mus musculus, UniProt P32300) (P32300 whole entry): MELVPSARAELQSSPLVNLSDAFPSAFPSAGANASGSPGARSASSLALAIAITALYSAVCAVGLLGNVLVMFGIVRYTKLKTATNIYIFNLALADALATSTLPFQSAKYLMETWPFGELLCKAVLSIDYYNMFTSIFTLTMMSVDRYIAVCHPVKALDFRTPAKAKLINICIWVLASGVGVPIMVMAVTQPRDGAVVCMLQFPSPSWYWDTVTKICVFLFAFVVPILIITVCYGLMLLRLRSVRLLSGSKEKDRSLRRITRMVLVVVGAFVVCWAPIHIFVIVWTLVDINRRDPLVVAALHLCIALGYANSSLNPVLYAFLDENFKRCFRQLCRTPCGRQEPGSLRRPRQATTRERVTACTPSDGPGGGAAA
Chain of Mu-type opioid receptor (Rattus norvegicus, UniProt P33535) (P33535 whole entry): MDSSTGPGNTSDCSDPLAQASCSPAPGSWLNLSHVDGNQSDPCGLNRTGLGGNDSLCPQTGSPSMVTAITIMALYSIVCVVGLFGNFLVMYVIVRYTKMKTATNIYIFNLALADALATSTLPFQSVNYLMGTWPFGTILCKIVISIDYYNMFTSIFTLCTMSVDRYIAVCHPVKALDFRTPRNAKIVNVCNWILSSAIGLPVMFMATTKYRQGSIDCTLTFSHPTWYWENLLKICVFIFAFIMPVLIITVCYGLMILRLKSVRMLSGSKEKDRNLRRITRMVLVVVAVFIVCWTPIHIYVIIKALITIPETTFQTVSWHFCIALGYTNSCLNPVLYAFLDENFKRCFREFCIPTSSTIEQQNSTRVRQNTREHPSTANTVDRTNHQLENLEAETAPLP

Row | Structure (SMILES) | IC50 (Mu-type opioid receptor [1]) | IC50 [2] | Ki [3] | Ki (Mu-type opioid receptor [4]) | pA2 [5] | pA2 [6] | Ratio Ki (Rattus norvegicus [7]) | Ratio Ki (Rattus norvegicus [8])
1 | Cc1cc(O)cc(C)c1C[C@H](N)C(=O)N1Cc2ccccc2C[C@H]1C(=O)NCCNC(=O)[C@@H]1Cc2ccccc2CN1C(=O)[C@@H](N)Cc1c(C)cc(O)cc1C (I: H-[Dmt]-[Tic] / II: H-[Dmt]-[Tic]; linker I:C-II:C via Ethylenediamine) | > 10000 nM | > 10000 nM | 0.96 nM | 10.2 nM |  |  |  | 
2 | Cc1cc(O)cc(C)c1C[C@@H](C(=O)N[C@H]1Cc2c([nH]c3ccccc23)CN(CC(=O)NCCNC(=O)CN2Cc3[nH]c4ccccc4c3C[C@H](NC(=O)[C@H](Cc3c(C)cc(O)cc3C)N(C)C)C2=O)C1=O)N(C)C |  |  | 101 nM | 344 nM | inactive | inactive | 3.4 | 
3 | Cc1cc(O)cc(C)c1C[C@H](N)C(=O)N1Cc2ccccc2C[C@H]1C(=O)O (H-[Dmt]-[Tic]-OH) |  |  |  | 3.32 nM |  |  |  | 
4 | Cc1cc(O)cc(C)c1C[C@H](N)C(=O)N1Cc2ccccc2C[C@H]1C(=O)NCC/C=C/CCNC(=O)[C@@H]1Cc2ccccc2CN1C(=O)[C@@H](N)Cc1c(C)cc(O)cc1C |  |  |  | 1.5 nM |  |  |  | 
5 | Cc1cc(O)cc(C)c1C[C@H](N)C(=O)N1Cc2ccccc2C[C@H]1C(=O)NCCN(CCNC(=O)[C@@H]1Cc2ccccc2CN1C(=O)[C@@H](N)Cc1c(C)cc(O)cc1C)CCNC(=O)[C@@H]1Cc2ccccc2CN1C(=O)[C@@H](N)Cc1c(C)cc(O)cc1C | > 10000 nM | > 10000 nM | 3.75 nM | 7.78 nM |  |  |  | 
6 | Cc1cc(O)cc(C)c1C[C@H](N)C(=O)N[C@@H]1Cc2c([nH]c3ccccc23)CN(CC(=O)NCc2ccc(CNC(=O)CN3Cc4[nH]c5ccccc5c4C[C@@H](NC(=O)[C@@H](N)Cc4c(C)cc(O)cc4C)C3=O)cc2)C1=O |  |  | 361 nM | 177 nM | inactive | inactive |  | 2
7 | Cc1cc(O)cc(C)c1C[C@H](N)C(=O)N[C@H]1Cc2ccccc2CN(CC(=O)NCCN(CCNC(=O)CN2Cc3ccccc3C[C@H](NC(=O)[C@@H](N)Cc3c(C)cc(O)cc3C)C2=O)CCNC(=O)CN2Cc3ccccc3C[C@H](NC(=O)[C@@H](N)Cc3c(C)cc(O)cc3C)C2=O)C1=O | > 10000 nM | > 10000 nM | 196 nM | 8.06 nM |  |  |  | 
8 | Cc1cc(O)cc(C)c1C[C@H](N)C(=O)N[C@@H]1Cc2c([nH]c3ccccc23)CN(CC(=O)NCCNC(=O)CN2Cc3[nH]c4ccccc4c3C[C@@H](NC(=O)[C@@H](N)Cc3c(C)cc(O)cc3C)C2=O)C1=O |  |  | 211 nM | 139 nM | inactive | inactive |  | 1.5
9 | Cc1cc(O)cc(C)c1C[C@H](N)C(=O)N[C@H]1Cc2ccccc2CN(CC(=O)NCCNC(=O)CN2Cc3ccccc3C[C@H](NC(=O)[C@@H](N)Cc3c(C)cc(O)cc3C)C2=O)C1=O | > 10000 nM |  | 154 nM | 16.1 nM |  |  |  | 
